Source: PubChem
Only some compounds are listed: those with a hit (about 4.2% of all), similar ones and a draw of the others.
UPR CHOP act – activators of apoptotic arm of unfolded protein response (CHOP) | CHO-CHOP luciferase reporter, UPR activation, luminescence; percent of tunicamycin response over DMSO baseline | activation, % at 10 µM | 330,000 compounds, 0.34% hits;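 active = at 10 µM dose, activation of 40% or more, normalized to positive control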;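 note: 100% = tunicamycin at 10 µg/mL and 0% = DMSO alone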
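Test system: CHO-CHOP cells, stable luciferase reporter of PERK-eIF2a-CHOP signalling | Quantity: 500 CHO-CHOP cells per well | Buffer or medium: F12 plus 10% serum | Compound dosing: 10 µM single point, 0.5% DMSO | Schedule: 6 h compound treatment, 37 °C | Signal: Luciferase luminescence | Control set: Tunicamycin high control, DMSO low control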
ANO1 activ – activates or potentiates the mouse TMEM16A chloride channel; HEK293 TMEM16A/YFP-H148Q/I152L, iodide quench fluorescence; active compounds read low; 340,000 compounds, 0.3% hits; AID 623877; B-score at 10 µM; Q8BHY3;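 active = fluorescence-ratio B-score plate-corrected deviation score at least 3 library SD below zero, with starting fluorescence score within 5 deviations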;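 note: channel opened by trigger with iodide after compound preincubation; score built on the fluorescence ratio of max minus min over baseline; more negative score means more quench and so TMEM16A activation or potentiation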
Target sequence (Q8BHY3 whole entry, looked up): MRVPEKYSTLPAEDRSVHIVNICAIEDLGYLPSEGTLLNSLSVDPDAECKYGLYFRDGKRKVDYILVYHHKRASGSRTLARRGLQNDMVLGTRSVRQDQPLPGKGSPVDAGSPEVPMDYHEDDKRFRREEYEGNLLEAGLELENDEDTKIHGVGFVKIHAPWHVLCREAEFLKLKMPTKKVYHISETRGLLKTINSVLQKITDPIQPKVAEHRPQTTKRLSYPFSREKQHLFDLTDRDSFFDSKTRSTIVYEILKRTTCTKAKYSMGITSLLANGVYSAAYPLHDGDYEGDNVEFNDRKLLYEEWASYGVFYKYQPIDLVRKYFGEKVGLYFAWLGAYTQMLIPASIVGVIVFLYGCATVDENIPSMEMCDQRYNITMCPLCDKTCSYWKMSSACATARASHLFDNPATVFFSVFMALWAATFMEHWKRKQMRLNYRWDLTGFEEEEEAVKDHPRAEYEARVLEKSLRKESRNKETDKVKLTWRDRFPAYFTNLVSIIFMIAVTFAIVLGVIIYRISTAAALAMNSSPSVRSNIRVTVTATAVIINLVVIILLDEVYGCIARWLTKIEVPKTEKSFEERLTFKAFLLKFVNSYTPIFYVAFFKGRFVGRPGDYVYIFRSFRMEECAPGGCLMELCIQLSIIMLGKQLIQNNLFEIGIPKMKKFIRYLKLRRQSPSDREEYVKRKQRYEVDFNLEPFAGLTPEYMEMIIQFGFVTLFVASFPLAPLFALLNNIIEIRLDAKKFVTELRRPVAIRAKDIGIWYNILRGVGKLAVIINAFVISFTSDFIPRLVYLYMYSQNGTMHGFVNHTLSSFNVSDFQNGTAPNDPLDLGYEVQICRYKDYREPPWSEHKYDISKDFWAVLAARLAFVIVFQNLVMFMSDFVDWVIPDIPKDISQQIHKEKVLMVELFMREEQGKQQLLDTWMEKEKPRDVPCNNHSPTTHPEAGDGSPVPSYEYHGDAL
Lipid droplet – hepatic lipid droplet formation modulation; AML12 mouse hepatocytes, oleate lipid droplets, BODIPY imaging; inhibition, % at 6.5 µM; 240,000 compounds, 0.4% hits; AID 1656;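 active = lipid droplet intensity inhibited by at least 50%, with more than 500 cells counted; inconclusive = wells with under 300 cells, treated as cytotoxic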
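Assay system: AML12 hepatocytes (mouse); Probe or stimulus: oleic acid at 100 µM to induce lipid droplet formation; Dosing: compound at 6.5 µM only; Schedule: compound with oleate, overnight; Detection: fluorescence imaging, 20x objective, two fields per well; Measure: % inhibition of lipid droplet signal.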
TMEM16A inh – blocks the mouse calcium-activated chloride channel TMEM16A; Q8BHY3; HEK293 TMEM16A/YFP iodide influx fluorescence, ionomycin; normalized B-score (activity score, 25-100; higher = stronger inhibition) at 10 µM; 310,000 compounds, 1.2% hits; AID 588511;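 active = ratio plate-corrected score three or more library SD toward inhibition, starting fluorescence score within five deviations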;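 note: score derived from kinetic fluorescence span divided by baseline fluorescence per well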
CHOP inhibitor – CHOP inhibition in unfolded protein response; CHO-K1 CHOP-promoter luciferase, tunicamycin-induced, 15-18 h; inhibition, % at 10 µM; 220,000 compounds, 3.8% hits;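 active = compounds that reduced the stress-induced luciferase reporter signal by more than about 70% of percent inhibition, limit read from the data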;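 note: 0% = tunicamycin plus vehicle and 100% = wells without tunicamycin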
UPR XBP1 act – adaptive UPR (XBP1) activation | CHO-XBP1 luciferase reporter, IRE1-XBP1 UPR activation, luminescence; percent of tunicamycin response, DMSO as zero | activation, % at 20 µM | 330,000 compounds, 0.33% hits | AID 463104;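 active = versus positive control, 20 µM dose yields 30% or more activation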;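 note: 100% = tunicamycin at 10 µg/mL and 0% = DMSO only wells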
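assay system = CHO-XBP1 luciferase reporter cells | amount = 1000 cells/well | buffer or medium = F12 plus 10% FBS | compound dosing = single point, 20 µM final compound, 1% DMSO | incubation = 16-18 h cell attachment at 37 °C, then 6 h compound exposure | detection = Steady-Glo luminescence read | controls = tunicamycin 10 µg/mL and vehicle-only wells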
* = called active by the depositor; i = inactive; ? = inconclusive; · = no result given.

SMILES | UPR CHOP act | ANO1 activ | Lipid droplet | TMEM16A inh | CHOP inhibitor | UPR XBP1 act
CSc1ccccc1C(=O)OCC(=O)Nc1cccnc1Cl | 2.6 | i | · | · | · | 4.0
Ic1ccc(N2CCN(Cc3c[nH]c4ncccc34)CC2)cc1 | 0.6 | i | · | i | 2.7 | -3.3
O=C(Nc1ccc(O)c2c(=O)cc(-c3ccccc3Cl)oc12)c1ccc(F)cc1 | 2.0 | i | 7.8 | · | 26.7 | -1.1
Cc1ccc(-c2ccc(=O)n(CC(=O)NCCC(C)C)n2)cc1 | 0.4 | i | 8.6 | i | · | 0.1
CCOc1ccc(NS(=O)(=O)c2cc3c(cc2C)N(C)CCO3)cc1 | 0.1 | -9.04* | 4.2 | i | · | -3.9
O=C1CC(c2ccccc2)CC(O)=C1C=NCCN1CCNCC1 (stereo not given) | -0.6 | i | · | i | 94.8* | -3.5
Cc1ccc(NC(=O)C(C)Sc2nc(=O)cc(N)n2-c2ccccc2)cc1 (stereo not given) | -1.2 | i | 5.1 | i | 73.3* | 0.2
O=C1C(Cl)=C(Nc2cccc(O)c2)C(=O)N1Cc1ccccc1 | 0.4 | i | 0.4 | i | 29.7 | 0.0
S=C(Nc1ccc(Cl)cc1Cl)Nc1ccccc1Oc1ccccc1 | -4.0 | i | · | i | 78.5* | 0.7
N#CC1=C(c2ccccc2)/C(=C/c2ccccc2)OC1=O | -8.4 | i | 6.8 | i | 108.4* | -16.9
CSc1ncccc1C(=O)OCC(=O)Nc1cc(C(F)(F)F)ccc1N1CCOCC1 | -2.6 | i | · | i | 71.0* | 5.0
Cc1ccc(C(=O)O[C@H](C(=O)O)[C@H](OC(=O)c2ccc(C)cc2)C(=O)O)cc1 (tested in a mixture with another compound) | · | · | · | · | 5.2 | ·
O=C(N1CCCCC1)N1CCN(C(c2ccccc2)c2ccccc2)CC1 | -0.2 | i | 8.7 | i | 82.7* | -0.1
O=C(CCl)N1c2ccccc2SCC1c1ccccc1 (stereo not given) | -6.7 | i | -3.9 | i | · | -14.4
O=C(Nc1ccc(F)cc1)c1oc2ccccc2c1NC(=O)C1CCCC1 | 0.9 | i | · | i | 70.9* | 1.1
Cc1ccsc1/C=C1\CCc2ccccc2C1=O | -4.8 | i | 13.1 | i | 76.9* | -3.8
CCCCCn1c(N2CCC(Cc3ccccc3)CC2)nc2c1c(=O)[nH]c(=O)n2C | 0.5 | i | · | 100* | · | 18.5
CC(C)(C)c1ccc(C(=O)Nc2nnc(Cc3c[nH]c4ccccc34)s2)cc1 | 3.2 | i | -21.2 | i | 74.8* | -0.4
COc1cccc(NC(=O)c2cccc(N3C(=O)C4C5C=CC(C5)C4C3=O)c2)c1 (stereo not given) | 1.5 | i | -8.7 | 25* | · | -1.6
CCOC(=O)CCn1nc(-c2ccc(Cl)cc2)cc1N | 5.2 | i | 15.0 | i | 18.8 | -0.3
CCc1cccc(CC)c1NC(=O)COC(=O)/C(C#N)=C/c1ccc(OC)cc1 | 0.7 | i | 0.3 | i | 75.0* | -1.5
COc1nc(N/N=C/c2ccc(-c3ccccc3[N+](=O)[O-])o2)nc(N2CCOCC2)n1 | 9.0 | i | 1.2 | i | 30.0 | 2.0
Cc1nn(-c2ccccc2)c2sc(C(=O)N3CCCCC3)cc12 | 5.9 | i | 5.1 | i | 81.9* | 3.0
O=C1C2C3c4ccccc4C(c4ccccc43)C2C(=O)N1Cc1cccnc1 (stereo not given) | 1.2 | i | · | i | -16.4 | 1.6
COc1cccc(OCCNC(=O)CSc2ccc(C(F)(F)F)cc2[N+](=O)[O-])c1 | -0.9 | i | -16.6 | i | 84.7* | -1.5
SMILES | UPR CHOP act | ANO1 activ | Lipid droplet | TMEM16A inh | CHOP inhibitor | UPR XBP1 act
Cc1ccc(S(=O)(=O)N2[C@@H](c3ccc(Cl)cc3)C(C(=O)O)=CC[C@H]2c2ccc(C(C)C)cc2)cc1 | -0.7 | i | · | 100* | · | -1.5
O=C(Nc1ccccc1C(=O)N1CCCC1)c1ccc(Cl)cc1Cl | 0.4 | i | -9.7 | i | · | 2.3
CC(C)C(NS(=O)(=O)c1cccc2nsnc12)C(=O)Nc1nc2ccc(Cl)cc2s1 (stereo not given) | 2.4 | i | · | i | 88.5* | -3.1
CCCCNC(=O)CC1NCCNC1=O (stereo not given) | 0.3 | i | -10.6 | i | 6.1 | -1.8
O=C1SC(SCc2ccccc2Cl)=N/C1=C\c1ccc(C(=O)O)cc1 | 1.1 | i | -6.1 | i | 82.0* | 9.0
O=C1CC(c2ccc(F)cc2)CC(O)=C1C=NCCN1CCNCC1 (stereo not given) | -1.5 | i | · | i | -9.3 | 4.8
CCOC(=O)c1sc(NC(=O)CSc2nnnn2-c2ccccc2)nc1C | -1.6 | i | · | i | 84.8* | 5.0
O=C(O)CSC1CC(=O)N(c2ccc(Cl)cc2)C1=O (stereo not given) | -1.0 | i | · | i | 13.8 | -1.5
Cc1ccn2c(-c3csc(NCc4ccccc4)n3)c(C)nc2c1 | -0.2 | i | -58.7 | 100* | 52.6 | -2.2
COc1ccccc1OCc1nc(C#N)c(NCCCn2ccnc2)o1 | -0.9 | i | -2.1 | i | 1.8 | -2.1
O=C1c2ccccc2C(=O)C1c1ccc(Cl)cc1 | 1.5 | i | 10.7 | i | · | 0.5
COCC(C)n1c(-c2ccc3c(c2)NC(=O)CO3)csc1=Nc1ccc(OC(F)F)cc1 (stereo not given) | 1.5 | i | 13.6 | i | 88.6* | -1.2
CCN(C(=O)CSc1ncnc2sc(C)c(C)c12)C1CCS(=O)(=O)C1 (stereo not given) | -0.7 | -40.2* | 8.0 | i | 25.0 | -0.2
O=C(/C=C/c1ccc(Cl)c([N+](=O)[O-])c1)Nc1ccc(N2CCCC2)c(Cl)c1 | 4.9 | i | 1.0 | i | 96.0* | 9.5
CCC(=O)Nc1nc2c(OC)ccc(OC)c2s1 | 0.5 | i | · | i | 9.5 | 1.9
O=C(OCc1c(F)cccc1Cl)c1cnc(Cl)c(Cl)c1 | 3.4 | i | -5.6 | i | · | 0.8
O=C(CSc1ccncc1)Nc1ccc2ccccc2c1 | 2.3 | i | 12.6 | i | 26.3 | -2.6
CN(Cc1ccc(Cl)s1)C(=O)CCl | 17.1 | i | 0.1 | i | 104.9* | -4.6
COc1ccc(CC(C)N2CCN(c3cccc(C(F)(F)F)c3)CC2)cc1OC (stereo not given) | -2.1 | i | 1.7 | i | 61.4 | -4.4
O=C(Oc1ccc2ccccc2c1Cl)N1CCCC1 | 7.5 | i | -4.9 | i | -11.6 | 0.0
C/C(=N\NC(=O)C1CC1c1ccccc1)c1cccc([N+](=O)[O-])c1 (stereo not given) | -3.4 | i | · | 25* | 9.3 | -3.0
COc1ccc(C2C(C(=O)O)CCC(=O)N2c2ccc(C)cc2)cc1OC (stereo not given) | -1.6 | i | -1.0 | i | 20.5 | -3.9
CCC(C(=O)O)n1nc(-c2ccccc2)c2cc(Cl)ccc21 (stereo not given) | -1.0 | i | · | i | 13.3 | 1.2
N#Cc1ncc(-c2ccc3c(c2)OCCOCCOCCOCCO3)nc1C#N | 2.5 | i | -6.0 | i | -66.0 | -5.5
